Experimental data published in ChEMBL document CHEMBL1125672, “2-acetylpyridine thiosemicarbazones. 13. Derivatives with antifilarial activity” (1991).

Tests used:
Acanthocheilonema viteae [1] = assay: anti-filarial Activity was measured against Acanthocheilonema viteae in jirds at 100 mg/kg/day(5 days) dose; assay type: functional
Outline: (§1)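 Jirds with established B. pahangi or A. viteae infections were given drug once daily for 5 days by subcutaneous injection, at the maximum tolerated dose and, where supply allowed, graded lower doses. Tolerance was first checked in noninfected jirds with a single 200 mg/kg oral or subcutaneous dose, watching 72 h for excessive weight loss or death. Macrofilarial suppression was the read-out.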

Brugia pahangi [2] = assay: anti-filarial Activity was measured against Brugia pahangi in jirds at 100 mg/kg/day(5 days) dose; assay type: functional; outline: as §1
Acanthocheilonema viteae [3] = assay: anti-filarial Activity was measured against Acanthocheilonema viteae in jirds at 25 mg/kg/day(5 days) dose; assay type: functional; outline: as §1
Acanthocheilonema viteae [4] = assay: anti-filarial Activity was measured against Acanthocheilonema viteae in jirds at 50 mg/kg/day(5 days) dose; assay type: functional; outline: as §1
Acanthocheilonema viteae [5] = assay: anti-filarial Activity was measured against Acanthocheilonema viteae in jirds at 75 mg/kg/day(5 days) dose; assay type: functional; outline: as §1
Brugia pahangi [6] = assay: anti-filarial Activity was measured against Brugia pahangi in jirds at 25 mg/kg/day(5 days) dose; assay type: functional; outline: as §1
Brugia pahangi [7] = assay: anti-filarial Activity was measured against Brugia pahangi in jirds at 50 mg/kg/day(5 days) dose; assay type: functional; outline: as §1
Brugia pahangi [8] = assay: anti-filarial Activity was measured against Brugia pahangi in jirds at 75 mg/kg/day(5 days) dose; assay type: functional; outline: as §1
Acanthocheilonema viteae [9] = assay: anti-filarial Activity was measured against Acanthocheilonema viteae in jirds at 12.5 mg/kg/day(5 days) dose; assay type: functional; outline: as §1
Brugia pahangi [10] = assay: anti-filarial Activity was measured against Brugia pahangi in jirds at 1.56 mg/kg/day(5 days) dose; assay type: functional; outline: as §1
Brugia pahangi [11] = assay: anti-filarial Activity was measured against Brugia pahangi in jirds at 100 mg/kg/day(5 days) dose;toxic; assay type: functional, organism-based; outline: as §1
Brugia pahangi [12] = assay: anti-filarial Activity was measured against Brugia pahangi in jirds at 12.5 mg/kg/day(5 days) dose; assay type: functional; outline: as §1
Acanthocheilonema viteae [13] = assay: anti-filarial Activity was measured against Acanthocheilonema viteae in jirds at 1.56 mg/kg/day(5 days) dose; assay type: functional; outline: as §1
Acanthocheilonema viteae [14] = assay: anti-filarial Activity was measured against Acanthocheilonema viteae in jirds at 6.25 mg/kg/day(5 days) dose; assay type: functional; outline: as §1
Brugia pahangi [15] = assay: anti-filarial Activity was measured against Brugia pahangi in jirds at 6.25 mg/kg/day(5 days) dose; assay type: functional; outline: as §1
Acanthocheilonema viteae [16] = assay: anti-filarial Activity was measured against Acanthocheilonema viteae in jirds at 200 mg/kg/day(5 days) dose; assay type: functional; outline: as §1
Brugia pahangi [17] = assay: anti-filarial Activity was measured against Brugia pahangi in jirds at 200 mg/kg/day(5 days) dose; assay type: functional; outline: as §1

Row | SMILES | Suppression (Acanthocheilonema viteae [1]) | Suppression (Brugia pahangi [2]) | Suppression (Acanthocheilonema viteae [3]) | Suppression (Acanthocheilonema viteae [4]) | Suppression (Brugia pahangi [6]) | Suppression (Brugia pahangi [7]) | Suppression (Acanthocheilonema viteae [9]) | Suppression (Brugia pahangi [12]) | also measured
1 | C/C(=N\N=C(/S)Nc1cccc(N)c1)c1ccccn1 | 43% | 17% | – | – | – | – | – | – | –
2 | C/C(=N\N=C(/S)Nc1ccc(C)cc1N)c1ccccn1 | 72% | 100% | 44% | 75% | 29% | 100% | – | – | Suppression (Acanthocheilonema viteae [5]): 72%; Suppression (Brugia pahangi [8]): 100%
3 | C/C(=N\NC(N)=S)c1ccccn1 | – | – | – | – | – | – | 42% | 53% | Suppression (Brugia pahangi [10]): 41%; Suppression (Brugia pahangi [11]): Toxic; Suppression (Acanthocheilonema viteae [13]): 60%
4 | C/C(=N\NC(=S)N1CCN(c2ccccn2)CC1)c1ccccn1 | – | – | – | – | – | – | – | – | Suppression (Acanthocheilonema viteae [14]): 100%; Suppression (Brugia pahangi [15]): -5%; Suppression (Acanthocheilonema viteae [13]): 40%
5 | C/C(=N\N=C(/S)N1CCN(c2ccc(Cl)cc2)CC1)c1ccccn1 | 85% | 14% | – | – | 6% | – | – | – | –
6 | C/C(=N\NC(=S)Nc1ccccc1)c1ccccn1 | – | – | 44% | 25% | 17% | 97% | – | – | –
7 | C/C(=N\N=C(/S)N1CCCCC1)c1ccccn1 | – | – | – | – | – | – | 14% | 65% | Suppression (Acanthocheilonema viteae [14]): 25%; Suppression (Brugia pahangi [15]): 18%
8 | C/C(=N\N=C(/S)Nc1ccc(N)cc1)c1ccccn1 | 34% | 39% | 9% | – | 5% | – | – | – | Suppression (Acanthocheilonema viteae [16]): 25%; Suppression (Brugia pahangi [17]): 60%
9 | C/C(=N\N=C(/S)Nc1ccccc1N)c1ccccc1 | 9% | 15% | 15% | – | 6% | – | – | – | Suppression (Acanthocheilonema viteae [16]): 19%; Suppression (Brugia pahangi [17]): 71%
10 | C/C(=N\N=C(/S)Nc1c(N)c2ccccc2c2ccccc12)c1ccccn1 | 23% | 33% | – | 23% | – | 5% | – | – | –
11 | C/C(=N\N=C(/S)N1CCCCCCCC1)c1ccccn1 | – | – | – | 74% | – | 16% | – | – | –
12 | C/C(=N\NC(=S)N1CCCC1)c1ccccn1 | – | – | – | – | – | – | 31% | 86% | Suppression (Brugia pahangi [10]): 46%
13 | C/C(=N\N=C(/S)NCCN)c1ccccn1 | – | – | 72% | – | 26% | – | -40% | -3% | –
14 | C/C(=N\N=C(/S)Nc1cc2ccccc2cc1N)c1ccccn1 | 37% | 49% | – | 4% | – | – | – | – | –
15 | C/C(=N\N=C(/S)Nc1cccc(N)n1)c1ccccn1 | 14% | 55% | – | 14% | – | 5% | – | – | –
16 | C/C(=N\NC(S)=Nc1ccccc1N)c1ccccn1.Cl.Cl | 100% | 100% | 100% | 100% | 100% | 100% | 36% | 29% | –
